Test [1] addresses T1, P2Y purinoceptor 1 (Homo sapiens, UniProt P47900). As to the kind of experiment: Displacement of [125I]MRS2500 from human P2Y1R expressed in Sf9 cell membrane. The method in brief:
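Competition binding used membranes of Sf9 insect cells expressing hP2Y1R, with [125I]MRS2500 at approximately 0.2 nM.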
A general note: Displacement assays read how much labelled ligand stays bound in the presence of the test substance.

Test [2] deals with T1, P2Y purinoceptor 1. The test is described as follows: Antagonist activity at human P2Y1R expressed in human 1321N1 cells assessed as inhibition of 2-MeSADP-induced increase in intracellular calcium mobilization at 10 uM. In kind it is functional, cell-based. The method in brief:
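hP2Y1R-expressing 1321N1 cells were kept in DMEM with 5% FBS and geneticin, grown overnight to about 60–80% confluency, and loaded with Calcium 4 dye for 1 h at room temperature without washing. Test compound at 10 µM was added 20 min before 2-MeSADP (30 nM; curves 10−9–10−5 M). Read-out was fluorescence (ex 485/em 525 nm), peak minus basal, in triplicate.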
Background: A change in cytosolic calcium serves as a functional read-out for many receptors and channels.

The target in test [3] is T1, P2Y purinoceptor 1. As to the kind of experiment: Displacement of [125I]MRS2500 from human P2Y1R expressed in Sf9 cell membrane at 20 uM. The essentials:
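Binding screen used hP2Y1R-expressing Sf9 cell membranes and about 0.2 nM [125I]MRS2500. Each test compound was applied at 20 µM, and the value is percent inhibition of specific radioligand binding.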

The target in test [4] is T1, P2Y purinoceptor 1. As to the kind of experiment: Antagonist activity at human P2Y1R expressed in human 1321N1 cells assessed as inhibition of 2-MeSADP-induced increase in intracellular inositol phosphate generation. Format: functional, cell-based. The essentials: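 In 1321N1 cells stably expressing hP2Y1R, cells were labeled 18–24 h at 37°C with 2-[3H]myo-inositol in inositol-free DMEM. Agonist-stimulated [3H]inositol phosphate accumulation was measured over 10 min at 37°C with 10 mM LiCl. Total inositol phosphates were separated by anion-exchange chromatography. IC50 is the mean of 3 independent concentration-effect curves.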

By Ki is commonly meant the equilibrium dissociation constant of an inhibitor or competing ligand from its target. Higher therefore signals a looser hold on the target. As usually defined, the inhibition is the drop in the measured response relative to a control, in per cent. Broadly, the IC50 is the point on the concentration scale where inhibition reaches its midpoint.

T1 sequence (P47900 whole entry): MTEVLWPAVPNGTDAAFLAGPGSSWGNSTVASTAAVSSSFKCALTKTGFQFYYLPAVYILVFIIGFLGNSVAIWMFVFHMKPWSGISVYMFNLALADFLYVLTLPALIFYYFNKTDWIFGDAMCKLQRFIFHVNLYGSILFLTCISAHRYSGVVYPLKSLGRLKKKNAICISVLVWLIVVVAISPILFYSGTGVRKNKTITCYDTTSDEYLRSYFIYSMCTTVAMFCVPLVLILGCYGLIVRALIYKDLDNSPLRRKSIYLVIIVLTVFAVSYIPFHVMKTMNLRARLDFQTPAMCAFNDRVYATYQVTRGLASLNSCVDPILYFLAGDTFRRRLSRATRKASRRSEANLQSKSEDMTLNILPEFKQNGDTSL

Consider `Cc1noc(NS(=O)(=O)c2ccc(NC(=O)Nc3cc(Cl)cc(Cl)c3)cc2)c1C`, for which affinity on P2Y purinoceptor 1 [1] was put at a Ki of 27 µM. On P2Y purinoceptor 1 [2], the inhibition turned out to be 17.6%.

Regarding `COc1ccc(S(=O)(=O)Nc2ccc3c(c2)C(=O)Nc2ccccc2O3)cc1OC`, on P2Y purinoceptor 1 [3], the inhibition is 20%.

`Cc1noc(NS(=O)(=O)c2ccc(NC(=O)Nc3ccc(F)c(Cl)c3)cc2)c1C` yielded a Ki at P2Y purinoceptor 1 [1] of 42 µM. Besides, at P2Y purinoceptor 1 [2], the inhibition was 31.3%.

`COc1cc(NS(=O)(=O)c2ccc(NC(=O)Nc3cccc(Cl)c3)cc2)nc(OC)n1` came in with a Ki on P2Y purinoceptor 1 [1] of 6 µM.

On to `Cc1ccc(NC(=O)Nc2ccc(S(=O)(=O)Nc3onc(C)c3C)cc2)cc1C`, for which the IC50 at P2Y purinoceptor 1 [4] was 0.13 µM. The figures for the inhibition at P2Y purinoceptor 1 [3] and on P2Y purinoceptor 1 [2] were below 10% and 9.4%, respectively.

With `CC1=C2C(=O)NC(SCC(=O)Nc3ccc(S(=O)(=O)NCCCC(=O)O)cc3)=NC2SC1C(=O)O` (configuration not stated), on P2Y purinoceptor 1 [3], the inhibition came to 30%.

Regarding `Cc1noc(NS(=O)(=O)c2ccc(NC(=O)Nc3cc(F)cc(F)c3)cc2)c1C`, the Ki at P2Y purinoceptor 1 [1] was at least 100 µM. Moreover, the inhibition on P2Y purinoceptor 1 [2] was 10.2%.

As to `Cn1nnc2c(Cc3ccc(S(N)(=O)=O)cc3)ncnc21`, at P2Y purinoceptor 1 [3], the inhibition was 20%.

In the case of `Cc1noc(NS(=O)(=O)c2ccc(NC(=O)Nc3ccc(Cl)c(Cl)c3)cc2)c1C`, the IC50 at P2Y purinoceptor 1 [4] worked out at 0.14 µM. Moreover, affinity on P2Y purinoceptor 1 [1] was put at a Ki of 13 µM. Moreover, the inhibition at P2Y purinoceptor 1 [2] came to 36.8%.

With `Cn1c(=O)[nH]c(=O)c2nc(NCCCO)n(CC(O)COc3ccccc3)c21` (configuration not stated), on P2Y purinoceptor 1 [3], the inhibition is 20%.

The molecule `O=C(CSC1=NC(=O)N(CCCN2CCOCC2)C2CCCC12)Nc1ccc2c(c1)OCO2` (configuration not stated) returned an inhibition on P2Y purinoceptor 1 [3] of 20%.

Turning to `Cc1noc(NS(=O)(=O)c2ccc(NC(=O)Nc3ccccc3)cc2)c1C`, the values for the inhibition on P2Y purinoceptor 1 [3] and on P2Y purinoceptor 1 [2] were below 10% and below 5%, respectively.

At P2Y purinoceptor 1 [1], `Cc1noc(NS(=O)(=O)c2ccc(NC(=O)Nc3ccc(C(F)(F)F)cc3)cc2)c1C` yielded a Ki of 45 µM. Further, the inhibition on P2Y purinoceptor 1 [2] turned out to be 32.7%.

As to `Cc1cc(NC(=O)CSc2ccc3nnc(CCNS(=O)(=O)c4ccccc4)n3n2)no1`, at P2Y purinoceptor 1 [3], the inhibition came out at 20%.

As to `CN(C)CCCN(C(=O)c1ccco1)c1nc2cc3c(cc2s1)OCO3`, the inhibition at P2Y purinoceptor 1 [3] was 40%.

Regarding `COc1ccc(NC(=O)Nc2ccc(S(=O)(=O)Nc3onc(C)c3C)cc2)cc1OC`, the inhibition at P2Y purinoceptor 1 [3] was below 10%; at P2Y purinoceptor 1 [2] it was 9.1%.

Regarding `CCc1nnc(NS(=O)(=O)c2ccc(NC(=O)Nc3ccc(C(F)(F)F)cc3)cc2)s1`, at P2Y purinoceptor 1 [1], the affinity corresponds to a Ki of 10 µM.

In the case of `COc1ccc(S(=O)(=O)NCC(c2ccc3c(c2)OCO3)N2CCN(C)CC2)cc1OC` (configuration not stated), at P2Y purinoceptor 1 [3], the inhibition stood at 20%.

Take `Cc1noc(NS(=O)(=O)c2ccc(NC(=O)Nc3ccc(F)c(F)c3)cc2)c1C`: the values for the inhibition on P2Y purinoceptor 1 [3] and on P2Y purinoceptor 1 [2] were below 10% and 11.3%, respectively.

In turn, `Cc1noc(NS(=O)(=O)c2ccc(NC(=O)Nc3cccc(Cl)c3)cc2)c1C` had a Ki at P2Y purinoceptor 1 [1] of at least 100 µM. Further, on P2Y purinoceptor 1 [2], the inhibition was 21.7%.

The record behind these values is ChEMBL document CHEMBL2069288, “Virtual screening leads to the discovery of novel non-nucleotide P2Y₁ receptor antagonists” (Bioorg Med Chem, 2012).
